This note sets out measurements from ChEMBL document CHEMBL5365494, “Bis-6-amidino-benzothiazole Derivative that Cures Experimental Stage 1 African Trypanosomiasis with a Single Dose” (J Med Chem, 2023).

One series relates to Trypanosoma brucei. In words: Antitrypanosomal activity against blood stream form of Trypanosoma brucei 221a variant assessed as parasite growth inhibition measured after 48 hrs by resazurin dye based fluorescence analysis. Format: functional, organism-based. The conditions noted are these: for EC50: 48 h; for EC90: time 48 hrs. Put shortly:
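Bloodstream-form T. b. brucei 221a (MiTat1.2a) in modified Iscove's medium at 37 °C, started at 2.5×10^4 mL^-1 with a concentration range. After 48 h, resazurin was added for a further 16 h. Fluorescence read at ex 545/em 590 nm. EC50 and EC90 taken from three independent replicates.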
(The colour change of resazurin is a common sign of viable cells or microbes.)

Series [1] in a line: Cytotoxicity against rat L6 cells assessed as cell growth inhibition incubated for 6 days by resazurin dye based assay. The class given is toxicity. Put shortly: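 Rat L6 myoblasts seeded at 1×10⁴ mL⁻¹ in RPMI-1640 with a range of compound concentrations, 6 days at 37 °C; resazurin added, 6 h further, fluorescence ex 545/em 590 nm.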
Series [2] can be described thus: Selectivity index, ratio of EC50 for cytotoxicity against rat L6 cells to EC50 for antitrypanosomal activity against bloodstream form of Trypanosoma brucei brucei 221a variant. The class given is toxicity, cell-based. The conditions noted are these: read-out: Ratio EC50. A digest of the protocol: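 L6 rat myoblasts seeded at 1×10^4 mL^-1 in RPMI-1640 with a compound concentration range for 6 days at 37 °C. Resazurin added for 6 h, then fluorescence read.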

A short description of series [3]: Apparent permeability across apical to basolateral side in MDCK-MDR1 cells at 10 uM measured for 60 mins by LC-MS/MS analysis. The class given is ADME, cell-based, Canis lupus familiaris. The conditions noted are these: dog. A digest of the protocol:
(§1)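 MDCKII-hMDR1 monolayers on inserts, compound 10 μM (1% DMSO) in duplicate, 60 min at 37 °C, bidirectional, with and without elacridar 2 μM. Amprenavir as P-gp control, Lucifer yellow for monolayer integrity; compound quantified by LC–MS/MS.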

The nature of series [4]: Apparent permeability across basolateral to apical side in MDCK-MDR1 cells at 10 uM measured for 60 mins by LC-MS/MS analysis. Format: ADME, cell-based, Canis lupus familiaris. To be noted: dog, MDCK-MDR1. A digest of the protocol:
as §1

The nature of series [5]: Efflux ratio of apparent permeability across basolateral to apical side over apical to basolateral side in MDCK-MDR1 cells at 10 uM measured for 60 mins by LC-MS/MS analysis. The class given is ADME, cell-based, Canis lupus familiaris. To be noted: dog, mdck-mdr1, 1 h. Put shortly:
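MDCKII cells overexpressing human MDR1 (P-glycoprotein) grown as monolayers on inserts; bidirectional transport (apical-to-basolateral and basolateral-to-apical) of 10 μM compound (1% DMSO) at 37 °C for 60 min, in duplicate, with and without P-gp inhibitor elacridar (2 μM). Monolayer integrity checked with Lucifer yellow; amprenavir as P-gp control. Compound quantified by LC–MS/MS; efflux ratio = BA Papp/AB Papp.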

Series [6] can be described thus: Metabolic stability in mouse liver microsomes assessed as half life at 1 uM measured upto 60 mins in presence of NADPH by LC-MS/MS analysis. The class given is ADME, Microsome. The conditions noted are these: 1 h. On the technique in general: Microsomes from liver hold many membrane-bound enzymes, among them those of drug oxidation.

Broadly, the EC50 is the midpoint of the concentration-response curve. The term EC90 denotes the concentration at which the effect reaches the 90% level. `N=C(N)c1ccc2nc(CCCCCc3nc4ccc(C(=N)N)cc4s3)sc2c1`: in the series on Trypanosoma brucei, the EC50 came to 0.098 µM and the concentration for an effect of 90% (EC90) was 0.145 µM. For the same compound, the half-maximal effective concentration (EC50) at 6 days in series [1] is 114 µM. The selectivity ratio in series [2] turned out to be 1200.

As to `c1cc2nc(CCc3nc4ccc(C5=NCCCN5)cc4s3)sc2cc1C1=NCCCN1`, in the series with Trypanosoma brucei, the EC50 was 2.38 µM and the concentration for an effect of 90% (EC90) was 3.48 µM. Besides, in series [1], the half-maximal effective concentration (EC50) at 6 days is greater than 140 µM. Moreover, the selectivity ratio in series [2] is greater than 59.

Regarding `c1cc2nc(CCCCCCCc3nc4ccc(C5=NCCN5)cc4s3)sc2cc1C1=NCCN1`, in the series with Trypanosoma brucei, the EC50 was 1.49 µM and the EC90 was 2.52 µM. The concentration giving a half-maximal response (EC50) at 6 days in series [1] worked out at 6.85 µM. Further, in series [2], the selectivity ratio came out at 4.6.

By Papp A→B is commonly meant how fast a substance crosses the layer from the apical side. For orientation: Papp B→A means the apparent permeability from the basolateral to the apical side of a cell layer. Take `O=C(O)Cc1ccccc1Nc1c(Cl)cccc1Cl` [DICLOFENAC]: the Papp A→B at 1 h, 10 µM in series [3] turned out to be 47.3 ×10⁻⁶ cm/s. Moreover, the Papp B→A at 1 h, 10 µM in series [4] was 31.2 ×10⁻⁶ cm/s. For the same compound, the Ratio in series [5] was found to be 0.7.

As to `CC(C)CN(C[C@@H](O)[C@H](Cc1ccccc1)NC(=O)O[C@H]1CCOC1)S(=O)(=O)c1ccc(N)cc1` [AMPRENAVIR], the apparent permeability from apical to basolateral (Papp A→B) at 1 h, 10 µM in series [3] was 0.5 ×10⁻⁶ cm/s.

Consider `C[C@]12CC[C@H]3[C@@H](CCC4=CC(=O)CC[C@@]43C)[C@@H]1CC[C@@H]2O` [TESTOSTERONE], for which the t1/2 in series [6] turned out to be 6.7 min.

Regarding `c1cc2nc(CCCCc3nc4ccc(C5=NCCCN5)cc4s3)sc2cc1C1=NCCCN1`, in the series on Trypanosoma brucei, the EC50 was found to be 0.19 µM and the concentration for an effect of 90% (EC90) was 0.31 µM. Further, the EC50 at 6 days in series [1] is greater than 130 µM. Besides, in series [2], the selectivity ratio was greater than 680.

With `C(=C\c1nc2ccc(C3=NCCCN3)cc2s1)/c1nc2ccc(C3=NCCCN3)cc2s1`, in the series with Trypanosoma brucei, the 50% effective concentration (EC50) is 0.1 µM and the 90% effect concentration (EC90) was 0.16 µM. In series [1], the EC50 at 6 days was 51.8 µM. Besides, the selectivity ratio in series [2] turned out to be 520.

With `N=C(N)c1ccc2nc(CCc3nc4ccc(C(=N)N)cc4s3)sc2c1`, in the series with Trypanosoma brucei, the half-maximal effective concentration (EC50) came out at 0.25 µM and the EC90 was 0.4 µM. The half-maximal effective concentration (EC50) at 6 days in series [1] is greater than 170 µM. Also, the selectivity ratio in series [2] is greater than 680.

For the compound `N=C(N)c1ccc2nc(CCCc3nc4ccc(C(=N)N)cc4s3)sc2c1`, in the series with Trypanosoma brucei, the half-maximal effective concentration (EC50) amounted to 0.34 µM and the EC90 stood at 0.75 µM. Also, the EC50 at 6 days in series [1] is greater than 160 µM. Moreover, the selectivity ratio in series [2] is greater than 470.

Take `c1cc2nc(CCCCCCc3nc4ccc(C5=NCCCN5)cc4s3)sc2cc1C1=NCCCN1`: in the series with Trypanosoma brucei, the 50% effective concentration (EC50) was 0.028 µM and the EC90 is 0.056 µM. Moreover, the EC50 at 6 days in series [1] is greater than 130 µM. For the same compound, the selectivity ratio in series [2] is greater than 4600.

Take `c1cc2nc(C3CCC(c4nc5ccc(C6=NCCN6)cc5s4)CC3)sc2cc1C1=NCCN1` (stereo not drawn): in the series with Trypanosoma brucei, the EC50 turned out to be 0.24 µM and the 90% effect concentration (EC90) was 0.49 µM. Further, in series [1], the 50% effective concentration (EC50) at 6 days came out at 4.15 µM. Moreover, the selectivity ratio in series [2] is 17.

As to `N=C(N)c1ccc2nc(CCCCCCCc3nc4ccc(C(=N)N)cc4s3)sc2c1`, in the series with Trypanosoma brucei, the EC50 turned out to be 0.74 µM and the 90% effect concentration (EC90) amounted to 1.39 µM. In addition, the EC50 at 6 days in series [1] amounted to 13.9 µM. In addition, in series [2], the selectivity ratio was 18.

As to `c1cc2nc(CCCc3nc4ccc(C5=NCCN5)cc4s3)sc2cc1C1=NCCN1`, in the series on Trypanosoma brucei, the concentration for a half-maximal effect (EC50) came out at 5.39 µM and the EC90 was found to be 9.01 µM. For the same compound, the 50% effective concentration (EC50) at 6 days in series [1] was greater than 150 µM. Also, the selectivity ratio in series [2] was greater than 28.

Take `Cn1c(=O)c2c(ncn2C)n(C)c1=O` [CAFFEINE]: the t1/2 in series [6] was greater than 60 min.

For the compound `C(=C\c1nc2ccc(C3=NCCN3)cc2s1)/c1nc2ccc(C3=NCCN3)cc2s1`, in the series with Trypanosoma brucei, the EC50 came to 0.19 µM and the 90% effect concentration (EC90) came out at 0.68 µM. In addition, the EC50 at 6 days in series [1] amounted to 4.1 µM. In addition, the selectivity ratio in series [2] stood at 22.

For `c1cc2nc(CCCCCc3nc4ccc(C5=NCCN5)cc4s3)sc2cc1C1=NCCN1`, in the series on Trypanosoma brucei, the concentration for a half-maximal effect (EC50) was 1.56 µM and the 90% effect concentration (EC90) was 2.11 µM. Further, the EC50 at 6 days in series [1] amounted to 93.5 µM. The selectivity ratio in series [2] was found to be 60.

`c1cc2nc(CCc3nc4ccc(C5=NCCN5)cc4s3)sc2cc1C1=NCCN1`: in the series with Trypanosoma brucei, the EC50 was found to be 3.64 µM and the concentration for an effect of 90% (EC90) was found to be 7.82 µM. In addition, the concentration for a half-maximal effect (EC50) at 6 days in series [1] is 80.6 µM. Moreover, the selectivity ratio in series [2] is 22.

In the case of `c1cc2nc(CCCCc3nc4ccc(C5=NCCN5)cc4s3)sc2cc1C1=NCCN1`, in the series with Trypanosoma brucei, the EC50 was 1.14 µM and the 90% effect concentration (EC90) was found to be 1.87 µM. Further, the EC50 at 6 days in series [1] amounted to 93 µM. In series [2], the selectivity ratio amounted to 82.

Regarding `CSc1ccc(OCc2ncc([N+](=O)[O-])n2C)cc1` [FEXINIDAZOLE], in the series with Trypanosoma brucei, the EC50 turned out to be 2.4 µM and the EC90 stood at 4.51 µM.

As for `N=C(N)c1ccc2nc(CCCCc3nc4ccc(C(=N)N)cc4s3)sc2c1`, in the series with Trypanosoma brucei, the 50% effective concentration (EC50) was determined as 0.063 µM and the EC90 was 0.131 µM. In series [1], the EC50 at 6 days was 134 µM. The selectivity ratio in series [2] came out at 2100.

In the case of `N=C(N)c1ccc2nc(CCCCCCc3nc4ccc(C(=N)N)cc4s3)sc2c1`, in the series on Trypanosoma brucei, the EC50 came out at 0.89 µM and the EC90 amounted to 1.52 µM. Also, the EC50 at 6 days in series [1] was 42.5 µM. Moreover, the selectivity ratio in series [2] was 48.

With `c1cc2nc(CCCCCCc3nc4ccc(C5=NCCN5)cc4s3)sc2cc1C1=NCCN1`, in the series with Trypanosoma brucei, the EC50 was determined as 0.82 µM and the 90% effect concentration (EC90) was determined as 1.88 µM. Moreover, in series [1], the concentration giving a half-maximal response (EC50) at 6 days came out at 10.9 µM. Moreover, in series [2], the selectivity ratio worked out at 13.

On to `c1cc2nc(C3CCC(c4nc5ccc(C6=NCCCN6)cc5s4)CC3)sc2cc1C1=NCCCN1` (stereo not drawn), for which, in the series on Trypanosoma brucei, the EC50 was 0.021 µM and the 90% effect concentration (EC90) was determined as 0.031 µM. The concentration giving a half-maximal response (EC50) at 6 days in series [1] was greater than 130 µM. Also, the selectivity ratio in series [2] was greater than 6200.

As to `N=C(N)c1ccc2nc(/C=C/c3nc4ccc(C(=N)N)cc4s3)sc2c1`, in the series on Trypanosoma brucei, the concentration giving a half-maximal response (EC50) is 0.012 µM and the EC90 was found to be 0.022 µM. Moreover, the half-maximal effective concentration (EC50) at 6 days in series [1] was determined as 2.48 µM. For the same compound, in series [2], the selectivity ratio stood at 210.
